Results taken from ChEMBL document CHEMBL2311390, “Synthesis and preliminary evaluation of pharmacological properties of some piperazine derivatives of xanthone” (Bioorg Med Chem, 2013).
pKi: −log10 of the molar value.

Assays:
Rattus norvegicus [1] = assay: Hypotensive activity in normotensive Wistar rat assessed as reduction of diastolic blood pressure at 0.16 mg/kg, iv after 10 mins; type: functional, Artery
Outline: (§1)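 Male normotensive Wistar rats were anaesthetised with thiopental 75 mg/kg ip. The right carotid artery was cannulated with heparinised saline for pressure recording. After 5 min of stabilisation, compound was injected into the tail vein at 1 mL/kg. Systolic and diastolic pressure were followed up to 60 min. Data are means ± SEM of 5–6 rats, analysed by one-way ANOVA.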

Rattus norvegicus [2] = assay: Cardiotoxicity in Wistar rat assessed as QRS interval at 2.5 mg/kg, iv after 5 mins by ECG analysis; type: toxicity, organism-based; set-up: dose 2.5 mg/kg, route intravenous; conditions: in vivo
Outline: (§2)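 Male normotensive Wistar rats (170–350 g, groups of six) were anaesthetised. Compound was given iv at 1 mL/kg. ECG was recorded just before dosing and at 1, 5 and 15 min after, and PQ, QRS and QT intervals and heart rate were read. Groups were compared by one-way ANOVA.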

Rattus norvegicus [3] = assay: Cardiotoxicity in Wistar rat assessed as PQ interval at 2.5 mg/kg, iv after 10 mins by ECG analysis; type: toxicity, organism-based; set-up: dose 2.5 mg/kg, route intravenous; conditions: in vivo
Rattus norvegicus [4] = assay: Hypotensive activity in normotensive Wistar rat assessed as reduction of diastolic blood pressure at 0.31 mg/kg, iv after 20 mins; type: functional, Artery; outline: as §1
Rattus norvegicus [5] = assay: Cardiotoxicity in Wistar rat assessed as PQ interval at 2.5 mg/kg, iv after 15 mins by ECG analysis; type: toxicity, organism-based; set-up: dose 2.5 mg/kg, route intravenous; conditions: in vivo, 0.25 h; outline: as §2
Rattus norvegicus [6] = assay: Cardiotoxicity in Wistar rat assessed as QRS interval at 2.5 mg/kg, iv after 15 mins by ECG analysis; type: toxicity, organism-based; set-up: dose 2.5 mg/kg, route intravenous; conditions: in vivo, 0.25 h; outline: as §2
Rattus norvegicus [7] = assay: Cardiotoxicity in Wistar rat assessed as QT interval at 2.5 mg/kg, iv after 10 mins by ECG analysis; type: toxicity, organism-based; set-up: dose 2.5 mg/kg, route intravenous; conditions: in vivo
Rattus norvegicus [8] = assay: Cardiotoxicity in Wistar rat assessed as QT interval at 2.5 mg/kg, iv after 15 mins by ECG analysis; type: toxicity, organism-based; set-up: dose 2.5 mg/kg, route intravenous; conditions: in vivo, 0.25 h; outline: as §2
Rattus norvegicus [9] = assay: Cardiotoxicity in Wistar rat assessed as hear beats per min at 2.5 mg/kg, iv after 15 mins by ECG analysis; type: toxicity, organism-based; set-up: dose 2.5 mg/kg, route intravenous; conditions: in vivo, 0.25 h; outline: as §2
Rattus norvegicus [10] = assay: Cardiotoxicity in Wistar rat assessed as QRS interval at 2.5 mg/kg, iv after 10 mins by ECG analysis; type: toxicity, organism-based; set-up: dose 2.5 mg/kg, route intravenous; conditions: in vivo
Rattus norvegicus [11] = assay: Cardiotoxicity in Wistar rat assessed as PQ interval at 2.5 mg/kg, iv after 5 mins by ECG analysis; type: toxicity, organism-based; set-up: dose 2.5 mg/kg, route intravenous; conditions: in vivo; outline: as §2
Rattus norvegicus [12] = assay: Cardiotoxicity in Wistar rat assessed as hear beats per min at 2.5 mg/kg, iv after 5 mins by ECG analysis; type: toxicity, organism-based; set-up: dose 2.5 mg/kg, route intravenous; conditions: in vivo; outline: as §2
[13] = Displacement of [3H]CGP-12177 from beta1-adrenergic receptor in rat cerebral cortex by liquid scintillation counting; type: tissue-based
Outline: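 Rat cerebral cortex was homogenised in ice-cold 50 mM Tris-HCl pH 7.6 and spun at 20,000 g for 20 min at 0–4 °C, then washed once. Radioligands: [3H]prazosin 0.2 nM for α1, [3H]clonidine 2 nM for α2, [3H]CGP-12177 0.2 nM for β1. Test compounds were run at 7–8 concentrations from 10^-11 to 10^-4 M. Nonspecific binding was defined with phentolamine (α1), clonidine (α2) or propranolol (β1). Counting was by liquid scintillation, in duplicate. Ki was derived by Cheng–Prusoff from 2–3 experiments.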

Rattus norvegicus [14] = assay: Antiarrhythmic activity in iv dosed Wistar rat adrenaline-induced arrhythmia model assessed as reduction of heart-rhythm disturbance administered 15 mins adrenaline-challenge; type: functional; conditions: 0.25 h
Outline: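 Anaesthetised male Wistar rats (thiopental 75 mg/kg ip). Test compound iv at 1 mL/kg, given 15 min before adrenaline 20 µg/kg iv. Activity means no premature beats and inhibition of arrhythmia, judged against a control group. There were three dose groups of six rats. ED50 with confidence limits was calculated by the Litchfield–Wilcoxon method.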

Rattus norvegicus [15] = assay: Cardiotoxicity in Wistar rat assessed as hear beats per min at 2.5 mg/kg, iv after 10 mins by ECG analysis; type: toxicity, organism-based; set-up: dose 2.5 mg/kg, route intravenous; conditions: in vivo
Rattus norvegicus [16] = assay: Cardiotoxicity in Wistar rat assessed as QT interval at 2.5 mg/kg, iv after 5 mins by ECG analysis; type: toxicity, organism-based; set-up: dose 2.5 mg/kg, route intravenous; conditions: in vivo; outline: as §2
Rattus norvegicus [17] = assay: Hypotensive activity in normotensive Wistar rat assessed as reduction of systolic blood pressure at 0.31 mg/kg, iv after 20 mins; type: functional, Artery
Outline: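 Male normotensive Wistar rats (170–350 g) anaesthetised with thiopental 75 mg/kg ip; right carotid artery cannulated with heparinised saline-filled polyethylene tubing for pressure recording. After a 5 min stabilisation, compound given into the caudal vein at 1 mL/kg. Systolic pressure is recorded at 0, 5, 10, 20, 30 and 60 min, and the data are reported as mean ± SEM of five to six animals, with one-way ANOVA.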

Rattus norvegicus [18] = assay: Hypotensive activity in normotensive Wistar rat assessed as reduction of systolic blood pressure at 2.5 mg/kg, iv after 30 mins; type: functional, Artery
Outline: as §1, with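 “rats (170–350 g)” for “rats”, “heparin-saline tubing” for “heparinised saline”, “After a” for “After”, “min” for “min of”, “a caudal” for “the tail”, “animals, compared” for “rats, analysed”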

Rattus norvegicus [19] = assay: Hypotensive activity in normotensive Wistar rat assessed as reduction of systolic blood pressure at 2.5 mg/kg, iv after 60 mins; type: functional, Artery
Outline: as §1, with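 “rats (170–350 g)” for “rats”, “heparin-saline tubing” for “heparinised saline”, “After a” for “After”, “min” for “min of”, “a caudal” for “the tail”, “animals, compared” for “rats, analysed”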

Rattus norvegicus [20] = assay: Hypotensive activity in normotensive Wistar rat assessed as reduction of systolic blood pressure at 2.5 mg/kg, iv after 10 mins; type: functional, Artery
Outline: as §1, with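 “rats (170–350 g)” for “rats”, “heparin-saline tubing” for “heparinised saline”, “After a” for “After”, “min” for “min of”, “a caudal” for “the tail”, “animals, compared” for “rats, analysed”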

Rattus norvegicus [21] = assay: Hypotensive activity in normotensive Wistar rat assessed as reduction of diastolic blood pressure at 2.5 mg/kg, iv after 10 mins; type: functional, Artery
Outline: as §1, with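 “rats (170–350 g)” for “rats”, “heparin-saline tubing” for “heparinised saline”, “After a” for “After”, “min” for “min of”, “a caudal” for “the tail”, “animals, compared” for “rats, analysed”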

Rattus norvegicus [22] = assay: Cardiotoxicity in Wistar rat assessed as PQ interval at 10 mg/kg, iv after 5 mins by ECG analysis; type: toxicity, organism-based; set-up: dose 10 mg/kg, route intravenous; conditions: in vivo
Outline: (§3)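 Male normotensive Wistar rats, 170–350 g, six per group. Compound given iv at a constant volume of 1 mL/kg. ECG was recorded just before dosing and at 1, 5 and 15 min after. PQ, QRS and QT intervals and heart rate were read from the trace. Groups were compared by one-way ANOVA.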

Rattus norvegicus [23] = assay: Hypotensive activity in normotensive Wistar rat assessed as reduction of diastolic blood pressure at 2.5 mg/kg, iv after 5 mins; type: functional, Artery
Outline: as §1, with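 “rats (170–350 g)” for “rats”, “heparin-saline tubing” for “heparinised saline”, “After a” for “After”, “min” for “min of”, “a caudal” for “the tail”, “animals, compared” for “rats, analysed”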

Rattus norvegicus [24] = assay: Hypotensive activity in normotensive Wistar rat assessed as reduction of diastolic blood pressure at 2.5 mg/kg, iv after 30 mins; type: functional, Artery
Outline: as §1, with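 “rats (170–350 g)” for “rats”, “heparin-saline tubing” for “heparinised saline”, “After a” for “After”, “min” for “min of”, “a caudal” for “the tail”, “animals, compared” for “rats, analysed”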

Rattus norvegicus [25] = assay: Hypotensive activity in normotensive Wistar rat assessed as reduction of diastolic blood pressure at 2.5 mg/kg, iv after 20 mins; type: functional, Artery
Outline: as §1, with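 “rats (170–350 g)” for “rats”, “heparin-saline tubing” for “heparinised saline”, “After a” for “After”, “min” for “min of”, “a caudal” for “the tail”, “animals, compared” for “rats, analysed”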

Rattus norvegicus [26] = assay: Hypotensive activity in normotensive Wistar rat assessed as reduction of diastolic blood pressure at 2.5 mg/kg, iv after 60 mins; type: functional, Artery
Outline: as §1, with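 “rats (170–350 g)” for “rats”, “heparin-saline tubing” for “heparinised saline”, “After a” for “After”, “min” for “min of”, “a caudal” for “the tail”, “animals, compared” for “rats, analysed”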

Rattus norvegicus [27] = assay: Cardiotoxicity in Wistar rat assessed as QT interval at 10 mg/kg, iv after 5 mins by ECG analysis; type: toxicity, organism-based; set-up: dose 10 mg/kg, route intravenous; conditions: in vivo; outline: as §3
Rattus norvegicus [28] = assay: Hypotensive activity in normotensive Wistar rat assessed as reduction of systolic blood pressure at 2.5 mg/kg, iv after 20 mins; type: functional, Artery
Outline: as §1, with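 “rats (170–350 g)” for “rats”, “heparin-saline tubing” for “heparinised saline”, “After a” for “After”, “min” for “min of”, “a caudal” for “the tail”, “animals, compared” for “rats, analysed”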

Rattus norvegicus [29] = assay: Hypotensive activity in normotensive Wistar rat assessed as reduction of systolic blood pressure at 2.5 mg/kg, iv after 5 mins; type: functional, Artery
Outline: as §1, with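 “rats (170–350 g)” for “rats”, “heparin-saline tubing” for “heparinised saline”, “After a” for “After”, “min” for “min of”, “a caudal” for “the tail”, “animals, compared” for “rats, analysed”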

Rattus norvegicus [30] = assay: Cardiotoxicity in Wistar rat assessed as hear beats per min at 5 mg/kg, iv after 10 mins by ECG analysis; type: toxicity, organism-based; set-up: dose 5 mg/kg, route intravenous; conditions: in vivo

| pKi [13] | SMILES | Activity (Rattus norvegicus [18]) | Activity (Rattus norvegicus [19]) | Activity (Rattus norvegicus [20]) | Activity (Rattus norvegicus [21]) | Activity (Rattus norvegicus [23]) | Activity (Rattus norvegicus [24]) | Activity (Rattus norvegicus [25]) | Activity (Rattus norvegicus [26]) | Activity (Rattus norvegicus [28]) | Activity (Rattus norvegicus [29]) | also measured |
| --- | --- | --- | --- | --- | --- | --- | --- | --- | --- | --- | --- | --- |
| 5.49 | COc1ccccc1N1CCN(CCCOc2cccc3c(=O)c4ccccc4oc23)CC1.Cl |  |  |  |  |  |  |  |  |  |  | Activity (Rattus norvegicus [1]): 99.2 mmHg; Activity (Rattus norvegicus [2]): 20.4 ms; Activity (Rattus norvegicus [3]): 43.2 ms; Activity (Rattus norvegicus [4]): 105.7 mmHg; Activity (Rattus norvegicus [5]): 43.5 ms; Activity (Rattus norvegicus [6]): 20.3 ms; Activity (Rattus norvegicus [7]): 69.8 ms; Activity (Rattus norvegicus [8]): 71.8 ms; Activity (Rattus norvegicus [9]): 295.7 bpm; Activity (Rattus norvegicus [10]): 20.6 ms; Activity (Rattus norvegicus [11]): 43 ms; Activity (Rattus norvegicus [12]): 314.4 bpm; ED50 (Rattus norvegicus [14]): 0.69 mg/kg; Activity (Rattus norvegicus [15]): 306.7 bpm; Activity (Rattus norvegicus [16]): 70 ms; Activity (Rattus norvegicus [17]): 121 mmHg |
|  | Cl.Cl.Cl.O=c1c2ccc(Cl)cc2oc2c(OCC(O)CN3CCN(Cc4ccccc4)CC3)cccc12 (racemic) | 152.2 mmHg | 151.2 mmHg | 149.5 mmHg | 132.2 mmHg | 128.7 mmHg | 134.2 mmHg | 134.5 mmHg | 134.2 mmHg | 152.5 mmHg | 147.2 mmHg | Activity (Rattus norvegicus [22]): 41.9 ms; Activity (Rattus norvegicus [27]): 74 ms |
| 5.28 | Cl.Cl.O=c1c2ccccc2oc2c(OCC(O)CN3CCN(C/C=C/c4ccccc4)CC3)cccc12 (racemic) | 132.6 mmHg | 125.6 mmHg | 144.2 mmHg | 117.2 mmHg | 118.4 mmHg | 110.8 mmHg | 114 mmHg | 105 mmHg | 139.8 mmHg | 144.2 mmHg | Activity (Rattus norvegicus [30]): 311.3 bpm |
